Results reported in ChEMBL document CHEMBL2321672, “Discovery of biphenylacetamide-derived inhibitors of BACE1 using de novo structure-based molecular design” (J Med Chem, 2013).
Activity calls are given as the source filed them. The calls are words filed in the database; no cut-off is given here.

Key:
Beta-secretase 1 [1] = target: T1, Beta-secretase 1 (Homo sapiens, UniProt P56817); assay: Inhibition of recombinant BACE1 (unknown origin) using FAM-SEVNLDAEFK-TAMRA as substrate incubated for 30 mins prior to substrate addition by fluorimetric analysis
Beta-secretase 1 [2] = target: T1, Beta-secretase 1; assay: Inhibition of recombinant BACE1 (unknown origin) using FAM-SEVNLDAEFK-TAMRA as substrate at 100 uM incubated for 30 mins prior to substrate addition by fluorimetric analysis relative to control
[3] = Cytotoxicity against HEK293 cells assessed as cell viability at 100 uM after 24 hrs by MTT assay relative to control; assay type: cell-based; conditions: human, read-out: Activity
Summary of the method: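 MTT viability read-out on mammalian cells after 24-hour exposure to 100 µM compound; viable cells expressed as percentage remaining relative to control; mean ± SEM, n ≥ 3.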

HEK293 = assay: Effect on sAPPalpha level in HEK293 cells coexpressing N-terminal […] APP at 100 uM after 24 hrs by Western blotting analysis; assay type: functional
Summary of the method: (§1)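 HEK 293 cells over-expressing BACE1 were exposed to compound at 100 µM for 24 hours. Conditioned media were western blotted for sAPPα and sAPPβ, with sAPPβ detected by antibody 1A9. Levels were compared with control.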

Beta-secretase 1 [4] = target: T1, Beta-secretase 1; assay: Inhibition of BACE1 (unknown origin) expressed in HEK293 cells coexpressing N-terminal […] APP assessed as decrease in sAPPbeta level at 100 uM after 24 hrs by Western blotting analysis; assay type: cell-based; summary of the method: as §1
Beta-secretase 1 [5] = target: T1, Beta-secretase 1; assay: Inhibition of BACE1 (unknown origin) -mediated sAP-APP production expressed in HEK293 cells coexpressing N-terminal […] APP at 100 uM after 24 hrs by spectrophotometric analysis; assay type: cell-based
Summary of the method: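 HEK 293 cells stably expressing BACE1 plus wild-type human APP carrying an N-terminal alkaline phosphatase tag (AP-APP) were incubated with compound. Release of sAP-APP into conditioned media was quantified as alkaline phosphatase activity and expressed as percentage of the matched control.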

Homo sapiens = organism: Homo sapiens; assay: Selectivity ratio of IC50 for recombinant BACE2 (unknown origin) to IC50 of recombinant BACE1 (unknown origin)
Beta-secretase 2 = target: T2, Beta-secretase 2 (Homo sapiens, UniProt Q9Y5Z0); assay: Inhibition of recombinant BACE2 (unknown origin) using FAM-SEVNLDAEFK-TAMRA as substrate incubated for 30 mins prior to substrate addition by fluorimetric analysis
T2 sequence (Q9Y5Z0 whole entry): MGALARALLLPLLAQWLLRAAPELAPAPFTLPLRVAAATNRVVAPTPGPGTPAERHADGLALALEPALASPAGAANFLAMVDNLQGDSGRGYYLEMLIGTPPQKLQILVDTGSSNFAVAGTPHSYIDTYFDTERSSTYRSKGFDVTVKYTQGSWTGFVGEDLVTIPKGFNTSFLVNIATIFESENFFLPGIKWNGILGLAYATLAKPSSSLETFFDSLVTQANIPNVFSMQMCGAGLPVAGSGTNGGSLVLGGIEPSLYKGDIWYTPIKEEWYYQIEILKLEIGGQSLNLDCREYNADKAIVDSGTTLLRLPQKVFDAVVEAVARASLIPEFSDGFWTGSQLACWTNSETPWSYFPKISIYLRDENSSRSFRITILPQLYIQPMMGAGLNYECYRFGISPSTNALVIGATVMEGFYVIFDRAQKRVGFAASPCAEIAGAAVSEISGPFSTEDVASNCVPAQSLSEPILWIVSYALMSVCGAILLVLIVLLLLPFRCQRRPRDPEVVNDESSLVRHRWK

T1 sequence (P56817 whole entry): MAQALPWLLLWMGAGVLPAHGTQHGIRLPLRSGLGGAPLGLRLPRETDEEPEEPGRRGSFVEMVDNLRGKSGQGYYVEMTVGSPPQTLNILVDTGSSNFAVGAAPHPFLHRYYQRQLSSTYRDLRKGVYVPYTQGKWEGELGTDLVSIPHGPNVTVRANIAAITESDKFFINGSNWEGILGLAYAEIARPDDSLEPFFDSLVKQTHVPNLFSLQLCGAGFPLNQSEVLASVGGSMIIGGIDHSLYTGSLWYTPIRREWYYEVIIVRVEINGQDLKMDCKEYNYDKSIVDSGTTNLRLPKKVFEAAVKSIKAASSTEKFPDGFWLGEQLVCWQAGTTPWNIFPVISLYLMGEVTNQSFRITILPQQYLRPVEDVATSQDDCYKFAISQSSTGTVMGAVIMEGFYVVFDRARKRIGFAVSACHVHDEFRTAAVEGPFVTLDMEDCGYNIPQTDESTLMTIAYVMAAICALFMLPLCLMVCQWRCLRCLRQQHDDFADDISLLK

| IC50 (Beta-secretase 1 [1]; read-out: IC50) [µM] | inhibition (Beta-secretase 1 [2]) | Ratio IC50 (Homo sapiens) | IC50 (Beta-secretase 2) [µM] | SMILES | viability at 24 h, 100 µM [3] [%] | other results |
| --- | --- | --- | --- | --- | --- | --- |
| > 100 | 41.3% |  |  | NCc1ccc(CNC(=O)Cc2ccc(-c3ccc(O)cc3)cc2)cc1 |  |  |
| > 100 | 34.4% |  |  | CCN(CC)Cc1ccc(CNC(=O)Cc2ccc(-c3ccccc3)cc2)cc1 | 38 |  |
| 101 | 51.8% | 2 | 246 | NCc1ccc(CNC(=O)Cc2ccc(-c3c(F)c(F)c(F)c(F)c3F)cc2)cc1 | 68 | Activity (HEK293; Homo sapiens): inactive; inhibition (Beta-secretase 1 [4]): Active; inhibition (Beta-secretase 1 [5]): 39.4% |
| 63.9 | 80.6% |  | 33.2 | NCc1ccc(CNC(=O)Cc2ccc(-c3cc(C(F)(F)F)cc(C(F)(F)F)c3)cc2)cc1 | 8 |  |
| > 100 | 28.1% |  |  | NCc1ccc(CNC(=O)Cc2ccc(-c3ccccc3)c(O)c2)cc1 | 50 |  |
| 58.9 | 60.7% | 2 | 319 | NCc1ccc(CNC(=O)Cc2ccc(-c3cccc(C(F)(F)F)c3)cc2)cc1 | 46 |  |
| 323 | 35.6% | 2 | > 1000 | NCc1ccc(CNC(=O)Cc2ccc(-c3ccccc3)cc2)cc1 | 42 |  |
| > 100 | 42.5% |  |  | NCc1ccc(CNC(=O)Cc2ccc(-c3ccccc3)cc2O)cc1 | 18 |  |
|  | inactive |  |  | COc1ccc(CNC(=O)Cc2ccc(-c3ccccc3)cc2)cc1 | 82 | inhibition (Beta-secretase 1 [1]): inactive |

The remaining lines, values behind:

| SMILES | IC50 (Beta-secretase 1 [1]; read-out: IC50) [µM] | inhibition (Beta-secretase 1 [2]) | Ratio IC50 (Homo sapiens) | IC50 (Beta-secretase 2) [µM] | viability at 24 h, 100 µM [3] [%] | other results |
| --- | --- | --- | --- | --- | --- | --- |
| O=C(Cc1ccc(-c2ccccc2)cc1)NCc1ccccc1 |  | 15.2% |  |  | 93 | inhibition (Beta-secretase 1 [1]): inactive |
| O=C(Cc1ccc(-c2ccccc2)cc1)NCc1ccc(CN2CCCC2)cc1 | > 100 | 24.4% |  |  | 24 |  |
| COc1ccc(NC(=O)Cc2ccc(-c3ccccc3)cc2)cc1 |  | inactive |  |  |  |  |
| O=C(Cc1ccc(-c2cccc(C(F)(F)F)c2)cc1)NCc1ccccc1 |  |  |  |  | 27 | IC50 (Beta-secretase 1 [1]): Not Active |
| CC(C(=O)NCc1ccc(CN)cc1)c1ccc(-c2ccccc2)c(F)c1 (stereo unspecified) | 77.1 | 51.7% | 2 | 207 | 11 |  |
| O=C(Cc1ccc(-c2ccccc2)cc1)NCCc1c[nH]c2ccccc12 |  | inactive |  |  |  |  |
| NCc1ccc(CNC(=O)C(Cc2ccccc2)c2ccc(-c3ccccc3)cc2)cc1 (stereo unspecified) | 26.9 | 102% |  | 21 | 15 |  |
| C[C@@H](C(=O)NCc1ccc(CN)cc1)c1ccc(-c2ccccc2)c(F)c1 | 85.7 | 55.5% | 2 | 194 | 18 |  |
| CC(C)C(C(=O)NCc1ccc(CN)cc1)c1ccc(-c2ccccc2)cc1 (stereo unspecified) | 33.5 | 66.1% | 2 | 100 | 50 |  |
| O=C(Cc1ccc(-c2c(F)c(F)c(F)c(F)c2F)cc1)NCc1ccccc1 |  |  |  |  | 61 | IC50 (Beta-secretase 1 [1]): Not Active |
| O=C(Cc1ccc(-c2ccccc2)cc1)NCc1ccc(CN2Cc3ccccc3C2)cc1 | 63.3 | 70.1% | 2 | > 1000 | 80 | Activity (HEK293): 10%; inhibition (Beta-secretase 1 [4]): 33%; inhibition (Beta-secretase 1 [5]): 21.7% |
| O=C(Cc1ccc(-c2cc(C(F)(F)F)cc(C(F)(F)F)c2)cc1)NCc1ccccc1 |  |  |  |  | 76 | IC50 (Beta-secretase 1 [1]): Not Active |
| CC[N+](CC)(CC)Cc1ccc(CNC(=O)Cc2ccc(-c3ccccc3)cc2)cc1 | > 100 | 44.1% |  |  | 40 |  |
| O=C(Cc1ccc(-c2ccccc2)cc1)Nc1ccc(Br)cc1 |  | inactive |  |  |  |  |
